Data set [1] has as its system N2a. Briefly: Cytotoxicity against mouse N2a-APP cells assessed as cell viability at 0.03 to 0.08 uM measured after 24 hrs by MTT assay. Particulars: dose 0.03-0.08 µM. For orientation: Tetrazolium assays rely on reduction of a dye to a coloured formazan, in cell work by metabolically active cells.
Data set [2] can be described thus: Permeability of compound assessed as retention time by PAMPA-BBB assay. Type of data set: ADME. In outline: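 Qualitative PAMPA-BBB. The donor solution was 200 μg/mL (final) in 0.01 M PBS pH 7.4, made from a stock in 50% EtOH. The filter was coated with brain polar lipid plus cholesterol in n-dodecane, and the acceptor held PBS. Plates were incubated 4 h at 37 °C. Donor and acceptor solutions were analysed by UHPLC-UV (200–400 nm) in triplicate, and compounds were identified by retention time.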
Background: In PAMPA a lipid-coated filter parts donor from acceptor wells.

For data set [3], the system named is N2a. Nature of the data set: Antialzheimer activity in mouse N2a-APP cells assessed as effect on […] expression at 0.03 to 0.08 uM measured after 24 to 48 hrs by RT-qPCR method. Type of data set: functional, cell-based. Particulars: dose 0.03-0.08 µM, time 24-48 hrs. The essentials: (§1)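 Mutant APP-overexpressing N2a cells were grown in DMEM with 10% FBS and L-glutamine at 37 °C in 5% CO2. They were seeded in six-well plates at 5 × 10^5/mL (24 h) or 5 × 10^5/2 mL (48 h) and treated at 0.03–0.08 μM. Controls were pioglitazone 14 μM and medium alone. SYBR green qPCR used 20 ng cDNA, GAPDH/18S references and triplicate reactions; 2^−ΔΔCt; mean ± SD, n = 3.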
On the technique in general: Quantitative PCR measures a nucleic acid by following its amplification.

In data set [4] the test system is N2a. Briefly: Cytotoxicity against mouse N2a-APP cells assessed as cell viability at 0.03 to 0.08 uM measured after 24 hrs by MTT assay. Type of data set: functional, cell-based. Particulars: dose 0.03-0.08 µM. The essentials: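 N2a-APP cells were seeded at 1 × 10^4 cells/well and exposed for 24 h to 0.03–0.08 μM, with medium-alone controls. MTT (1 mg/mL) was added for 2 h at 37 °C and the formazan was dissolved in DMSO. Absorbance was read at 570 nm, corrected at 650 nm. Survival is given as % of untreated cells; mean ± SD, one-way ANOVA.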

In data set [5] the test system is N2a. Briefly: Antialzheimer activity in mouse N2a-APP cells assessed as increase of […] expression at 0.03 to 0.08 uM measured after 24 hrs by RT-qPCR method. Type of data set: functional, cell-based. To be noted: dose 0.03-0.08 µM. The essentials:
as §1

Data set [6] relates to N2a. Nature of the data set: Antialzheimer activity in mouse N2a-APP cells assessed as reduction of BACE-1 expression at 0.03 to 0.08 uM measured after 48 hrs by RT-qPCR method. Type of data set: functional, cell-based. To be noted: dose 0.03-0.08 µM. The essentials:
as §1

The subject of data set [7] is N2a. Nature of the data set: Antialzheimer activity in mouse N2a-APP cells assessed as up-regulation of PGC-1alpha expression at 0.03 to 0.08 uM measured after 24 to 48 hrs by RT-qPCR method. Particulars: dose 0.03-0.08 µM, time 24-48 hrs. Type of data set: functional, cell-based. In outline:
as §1

Data set [8] concerns N2a. Briefly: Antialzheimer activity in mouse N2a-APP cells assessed as reduction of BACE-1 expression at 0.03 to 0.08 uM measured after 24 hrs by RT-qPCR method. Particulars: dose 0.03-0.08 µM. Type of data set: functional, cell-based. The essentials:
as §1

The test system of data set [9] is N2a. Nature of the data set: Antialzheimer activity in mouse N2a-APP cells assessed as increase of […] expression at 0.03 to 0.08 uM measured after 48 hrs by RT-qPCR method. Type of data set: functional, cell-based. Particulars: dose 0.03-0.08 µM. In outline:
as §1

The source made the active and inactive calls. The calls are words filed in the database; no cut-off is given here.

With `O=C(/C=C/c1ccc(O)cc1)NCCc1ccc(O)cc1` [N-P-COUMAROYL TYRAMINE], the result in the data set with N2a [1], with N2a [3] and in the data set with N2a [4] was inactive. The Retention_time in data set [2] is given as 27.32 min.

As for `O=C(NCCc1ccc(O)cc1)c1cc2cc(O)c(O)cc2c(-c2ccc(O)c(O)c2)c1C(=O)NCCc1ccc(O)cc1`, the Retention_time in [2] amounted to 28.07 min.

As to `COc1cc(/C=C/C(=O)NCCc2ccc(O)cc2)ccc1O` [N-TRANS-FERULOYL TYRAMINE], the Retention_time in [2] worked out at 28.42 min.

For `O=C(/C=C/c1ccc(O)c(O)c1)NCCc1ccc(O)cc1`, the outcome in the data set with N2a [1] and in the data set with N2a [4] was inactive. Further, the Retention_time in data set [2] is 24.08 min. In addition, the outcome in the data set on N2a [5], in the data set with N2a [6], with N2a [7], with N2a [8] and with N2a [9] was Active.

(Values after ChEMBL document CHEMBL5032515, “Dual Role of Phenyl Amides from Hempseed on BACE 1, PPARγ, and PGC-1α in N2a-APP Cells” (J Nat Prod, 2021).)
